The source made the active and inactive calls. The calls are words filed in the database; no cut-off is given here.
Key:
[1] = system: Mus musculus; assay: Antinociceptive activity in mouse assessed as inhibition of analgesia at 10 mg/kg, sc pretreated with 20 mg/kg, sc beta-funaltrexamine for 24 hrs by hotplate test; type: functional, organism-based
Outline: (§1)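 Mouse hot-plate and tail-flick antinociception after agonist 10 mg/kg sc. Pretreatment was saline, b-FNA 20 mg/kg sc or NTI 3 mg/kg sc, given at 24 h or 30 min before agonist. Data are mean with SEM of 6–8 trials.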

[2] = system: Mus musculus; assay: Antinociceptive activity in mouse assessed as inhibition of analgesia at 10 mg/kg, sc pretreated with 20 mg/kg, sc nor-BNI for 24 hrs by hotplate test; type: functional, organism-based
Outline: (§2)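 Mice were given agonist 10 mg/kg sc, and antinociception was read in the hot-plate and tail-flick tests. Pretreatment was saline or nor-BNI (5 or 20 mg/kg sc) 24 h before agonist. Data are mean with SEM, n = 6–8, compared with the saline–agonist group.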

[3] = biological target: Kappa-type opioid receptor (Mus musculus) (UniProt P33534); assay: Agonist activity at kappa opioid receptor-mediated G-protein activation in mouse whole brain membrane without cerebellum at 10 uM by [35S]GTPgammaS binding assay in presence of beta-funaltrexamine; type: functional, cell membranes
Kappa-type opioid receptor (Mus musculus), sequence (P33534 whole entry): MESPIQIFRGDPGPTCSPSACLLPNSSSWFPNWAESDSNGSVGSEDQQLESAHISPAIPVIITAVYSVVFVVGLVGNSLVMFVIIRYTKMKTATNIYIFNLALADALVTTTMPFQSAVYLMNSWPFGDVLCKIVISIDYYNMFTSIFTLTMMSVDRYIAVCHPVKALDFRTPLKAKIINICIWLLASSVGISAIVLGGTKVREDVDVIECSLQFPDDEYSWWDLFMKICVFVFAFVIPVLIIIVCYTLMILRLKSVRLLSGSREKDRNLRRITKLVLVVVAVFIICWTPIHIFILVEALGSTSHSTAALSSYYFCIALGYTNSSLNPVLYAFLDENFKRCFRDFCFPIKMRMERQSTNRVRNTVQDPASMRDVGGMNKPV
Outline: (§3)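 Mouse whole-brain membranes (cerebellum removed) incubated with [³⁵S]GTPγS and GDP plus agonist at 10^-5 M, alone or together with nor-BNI or b-FNA (levels not given). The read-out is % stimulation of [³⁵S]GTPγS binding.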

[4] = system: Mus musculus; assay: Antinociceptive activity in mouse assessed as inhibition of analgesia at 10 mg/kg, sc pretreated with 20 mg/kg, sc nor-BNI for 24 hrs by tail-flick test; type: functional, organism-based; outline: as §2
[5] = system: Mus musculus; assay: Antinociceptive activity in mouse assessed as inhibition of analgesia at 10 mg/kg, sc pretreated with 20 mg/kg, sc beta-funaltrexamine for 24 hrs by tail-flick test; type: functional, organism-based; outline: as §1
[6] = system: Mus musculus; assay: Antinociceptive activity in mouse assessed as inhibition of analgesia at 10 mg/kg, sc pretreated with 3 mg/kg, sc NTI for 24 hrs by tail-flick test; type: functional, organism-based; outline: as §1
[7] = system: Mus musculus; assay: Antinociceptive activity in mouse at 10 mg/kg, sc by hotplate test; type: functional, organism-based; design: dose 10 mg/kg; outline: as §2
[8] = biological target: Mu-type opioid receptor (Mus musculus, UniProt P42866); assay: Displacement of [3H]DAMGO from mu opioid receptor in mouse whole brain without cerebellum
Mu-type opioid receptor, sequence (P42866 whole entry): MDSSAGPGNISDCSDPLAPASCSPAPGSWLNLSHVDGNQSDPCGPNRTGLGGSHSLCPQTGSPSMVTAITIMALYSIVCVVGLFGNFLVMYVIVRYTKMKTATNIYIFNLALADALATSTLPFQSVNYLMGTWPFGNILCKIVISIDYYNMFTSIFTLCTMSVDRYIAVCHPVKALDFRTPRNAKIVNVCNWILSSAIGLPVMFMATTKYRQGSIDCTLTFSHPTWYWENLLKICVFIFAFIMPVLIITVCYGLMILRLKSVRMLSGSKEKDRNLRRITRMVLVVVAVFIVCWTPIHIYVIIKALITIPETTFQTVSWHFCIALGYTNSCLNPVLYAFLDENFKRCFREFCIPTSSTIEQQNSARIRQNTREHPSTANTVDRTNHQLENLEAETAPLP
Outline: (§4)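 Competition binding on mouse whole-brain membranes, using [³H]DAMGO for mu and [³H]DPDPE for delta. % specific binding was plotted against log concentration, and IC50 was derived from the curve.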

[9] = biological target: Kappa-type opioid receptor (Mus musculus) (UniProt P33534); assay: Agonist activity at kappa opioid receptor-mediated G-protein activation in mouse whole brain membrane without cerebellum at 10 uM by [35S]GTPgammaS binding assay; type: functional, cell membranes; outline: as §3
[10] = biological target: Kappa-type opioid receptor (Mus musculus) (UniProt P33534); assay: Agonist activity at kappa opioid receptor-mediated G-protein activation in mouse whole brain membrane without cerebellum at 10 uM by [35S]GTPgammaS binding assay in presence of nor-BNI; type: functional, cell membranes; outline: as §3
[11] = system: Mus musculus; assay: Antinociceptive activity in mouse at 10 mg/kg, sc by tail-flick test; type: functional, organism-based; design: dose 10 mg/kg; outline: as §2
[12] = biological target: Delta-type opioid receptor (Mus musculus, UniProt P32300); assay: Displacement of [3H]DPDPE from delta opioid receptor in mouse whole brain without cerebellum; outline: as §4
Delta-type opioid receptor, sequence (P32300 whole entry): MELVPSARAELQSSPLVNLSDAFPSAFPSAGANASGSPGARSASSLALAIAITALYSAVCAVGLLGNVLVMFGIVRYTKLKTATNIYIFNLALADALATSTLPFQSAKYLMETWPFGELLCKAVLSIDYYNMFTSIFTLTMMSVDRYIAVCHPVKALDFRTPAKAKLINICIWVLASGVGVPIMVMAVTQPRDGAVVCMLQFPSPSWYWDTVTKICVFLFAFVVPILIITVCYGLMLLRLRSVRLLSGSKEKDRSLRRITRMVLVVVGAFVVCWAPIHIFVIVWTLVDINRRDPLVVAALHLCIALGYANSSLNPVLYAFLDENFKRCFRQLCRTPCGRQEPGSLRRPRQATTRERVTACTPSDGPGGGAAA

[13] = system: Mus musculus; assay: Antinociceptive activity in mouse assessed as inhibition of analgesia at 10 mg/kg, sc pretreated with 3 mg/kg, sc NTI for 24 hrs by hotplate test; type: functional, organism-based; outline: as §1
[14] = biological target: Kappa-type opioid receptor (Cavia porcellus, UniProt P41144); assay: Displacement of [3H]U69,593 from kappa opioid receptor in guinea pig cerebellum; type: tissue-based
Kappa-type opioid receptor, sequence (P41144 whole entry): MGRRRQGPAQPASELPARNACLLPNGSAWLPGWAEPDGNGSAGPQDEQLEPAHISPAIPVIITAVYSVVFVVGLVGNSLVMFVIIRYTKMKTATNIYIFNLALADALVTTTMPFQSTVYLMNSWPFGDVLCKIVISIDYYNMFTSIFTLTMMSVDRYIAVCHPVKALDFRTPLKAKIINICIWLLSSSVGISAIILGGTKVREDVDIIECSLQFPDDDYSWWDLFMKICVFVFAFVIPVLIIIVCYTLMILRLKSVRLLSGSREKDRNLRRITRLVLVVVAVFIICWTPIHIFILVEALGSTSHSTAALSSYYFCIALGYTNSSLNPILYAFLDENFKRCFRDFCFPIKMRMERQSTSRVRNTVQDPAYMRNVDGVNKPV

SMILES | Activity [1] | Activity [2] | Activity [3] [%] | Activity [4] | Activity [5] | Activity [6] | Activity [7] | IC50 [8] [nM] | Activity [9] [%] | Activity [10] [%] | Activity [11] | IC50 [12] [nM] | Activity [13] | Ki [8] [nM] | Ki [14] [nM] | Ki [12] [nM]
O=C(NC[C@]12CC[C@@]3(O1)[C@@H]1Cc4ccc(O)cc4[C@@]3(CCN1CC1CC1)C2)c1ccccc1 | inactive | Active | 19.2 | Active | inactive | inactive | Active | 0.288 | 29.8 | 10.7 | Active | 2.07 | inactive | – | – | –
O=C1N(CCc2ccccc2)CO[C@]12CC[C@@]1(O)[C@@H]3Cc4ccc(O)c5c4[C@@]1(CCN3CC1CC1)[C@H]2O5 | – | – | – | – | – | – | – | – | – | – | – | – | – | 4.54 | 8.66 | 4.82

From ChEMBL document CHEMBL1152185, “Synthesis of a novel 6,14-epoxymorphinan derivative and its pharmacology” (Bioorg Med Chem Lett, 2008)
